Measured values published in ChEMBL document CHEMBL1142148, “Antibiotic susceptibility profile of bifidobacteria as affected by oxgall, acid, and hydrogen peroxide stress” (2007).
Converted amounts (≈) assume the structure as drawn.

Columns and labels:
Bifidobacterium longum [1] = test: Antimicrobial activity against Bifidobacterium longum P/N 601377; type: functional
Procedure, shortened: (§1)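 Broth microdilution in MRS plus 0.05% L-cysteine-HCl. Mid-log culture adjusted to OD650 0.1, giving about 2.5 × 10^4 to 5.0 × 10^4 CFU/well, then added to twofold serial dilutions of agent. Plates incubated anaerobically at 37°C for 18 h and read at OD650. MIC is the lowest concentration matching the uninoculated blank OD, taken as the median of four repeats.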

Bifidobacterium animalis [2] = test: Antimicrobial activity against Bifidobacterium animalis ATCC 27536; type: functional; procedure, shortened: as §1
Bifidobacterium longum [3] = test: Antimicrobial activity against 90 mins oxgall-stressed Bifidobacterium longum ATCC 15708 after 18 hrs; type: functional
Procedure, shortened: (§2)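 Cells pelleted from mid-log MRS culture and resuspended in MRS (initial pH 6.5) with 0.3% (wt/vol) oxgall for 90 min anaerobically at 37°C. They were then regrown in MRS pH 6.5 for 24 h (footnote: 18 h) anaerobically and tested for MIC by the same broth microdilution assay. Median of four repetitions.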

Bifidobacterium longum [4] = test: Antimicrobial activity against 90 mins hydrogen peroxide-stressed Bifidobacterium longum P/N 601377 after 18 hrs; type: functional
Procedure, shortened: (§3)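 Stress applied for 90 min at 37°C under anaerobic conditions, using MRS (initial pH 6.5) containing H2O2 at each strain's own inhibitory concentration. The H2O2 level was set beforehand by microplate tolerance testing. Challenged cells were regrown in MRS for 24 h (footnote: 18 h) before MIC testing by broth microdilution. Median of four repetitions.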

Bifidobacterium animalis [5] = test: Antimicrobial activity against 90 mins oxgall-stressed Bifidobacterium animalis ATCC 27536 after 18 hrs; type: functional; procedure, shortened: as §2
[6] = tested on: Bifidobacterium thermophilum; test: Antimicrobial activity against 90 mins hydrogen peroxide-stressed Bifidobacterium thermophilum ATCC 25866 after 18 hrs; type: functional; procedure, shortened: as §3
[7] = Antimicrobial activity against 60 min 1 M HCl-stressed Bifidobacterium infantis ATCC 15697 after 18 hrs; type: functional, Bifidobacterium longum subsp. infantis; conditions: Bifidobacterium longum
Procedure, shortened: (§4)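 Mid-log MRS culture pelleted and resuspended in MRS broth brought to pH 2.0 with 1 M HCl, held anaerobically at 37°C for 60 min, then subcultured in MRS (pH 6.5) for 24 h anaerobically before MIC testing by broth microdilution (as for unstressed cells). Table footnote gives 18 h anaerobic regrowth after the stress. MIC is the median of four repetitions.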

Bifidobacterium bifidum [8] = test: Antimicrobial activity against 90 mins hydrogen peroxide-stressed Bifidobacterium bifidum R0071 after 18 hrs; type: functional; procedure, shortened: as §3
[9] = tested on: Bifidobacterium pseudolongum; test: Antimicrobial activity against 60 min 1 M HCl-stressed Bifidobacterium pseudolongum ATCC 25562 after 18 hrs; type: functional; procedure, shortened: as §4
Bifidobacterium longum [10] = test: Antimicrobial activity against 90 mins oxgall-stressed Bifidobacterium longum R0175 after 18 hrs; type: functional; procedure, shortened: as §2
Bifidobacterium animalis [11] = test: Antimicrobial activity against 60 min 1 M HCl-stressed Bifidobacterium animalis ATCC 27536 after 18 hrs; type: functional; procedure, shortened: as §4
Bifidobacterium longum [12] = test: Antimicrobial activity against Bifidobacterium longum R0175; type: functional; procedure, shortened: as §1
Bifidobacterium longum [13] = test: Antimicrobial activity against 90 mins oxgall-stressed Bifidobacterium longum P/N 601377 after 18 hrs; type: functional; procedure, shortened: as §2
Bifidobacterium bifidum [14] = test: Antimicrobial activity against 90 mins oxgall-stressed Bifidobacterium bifidum ATCC 15696 after 18 hrs; type: functional; procedure, shortened: as §2
[15] = tested on: Bifidobacterium thermophilum; test: Antimicrobial activity against 90 mins oxgall-stressed Bifidobacterium thermophilum ATCC 25866 after 18 hrs; type: functional; procedure, shortened: as §2
Bifidobacterium breve [16] = test: Antimicrobial activity against 60 min 1 M HCl-stressed Bifidobacterium breve ATCC 15700 after 18 hrs; type: functional; procedure, shortened: as §4
Bifidobacterium longum [17] = test: Antimicrobial activity against Bifidobacterium longum ATCC 15708; type: functional; procedure, shortened: as §1
Bifidobacterium longum [18] = test: Antimicrobial activity against 60 min 1 M HCl-stressed Bifidobacterium longum P/N 601377 after 18 hrs; type: functional; procedure, shortened: as §4
Bifidobacterium longum [19] = test: Antimicrobial activity against Bifidobacterium longum ATCC 15707; type: functional; procedure, shortened: as §1
Bifidobacterium bifidum [20] = test: Antimicrobial activity against Bifidobacterium bifidum ATCC 15696; type: functional; procedure, shortened: as §1
Bifidobacterium longum [21] = test: Antimicrobial activity against 90 mins oxgall-stressed Bifidobacterium longum ATCC 15707 after 18 hrs; type: functional; procedure, shortened: as §2
Bifidobacterium bifidum [22] = test: Antimicrobial activity against 60 min 1 M HCl-stressed Bifidobacterium bifidum BB12 after 18 hrs; type: functional; procedure, shortened: as §4
Bifidobacterium animalis [23] = test: Antimicrobial activity against 90 mins hydrogen peroxide-stressed Bifidobacterium animalis ATCC 27536 after 18 hrs; type: functional; procedure, shortened: as §3
Bifidobacterium bifidum [24] = test: Antimicrobial activity against Bifidobacterium bifidum R0071; type: functional; procedure, shortened: as §1
Bifidobacterium longum [25] = test: Antimicrobial activity against 90 mins hydrogen peroxide-stressed Bifidobacterium longum ATCC 15708 after 18 hrs; type: functional; procedure, shortened: as §3
Bifidobacterium breve [26] = test: Antimicrobial activity against 90 mins oxgall-stressed Bifidobacterium breve R0070 after 18 hrs; type: functional; procedure, shortened: as §2
Bifidobacterium breve [27] = test: Antimicrobial activity against 90 mins oxgall-stressed Bifidobacterium breve ATCC 15700 after 18 hrs; type: functional; procedure, shortened: as §2
[28] = tested on: Bifidobacterium pseudolongum; test: Antimicrobial activity against 90 mins oxgall-stressed Bifidobacterium pseudolongum ATCC 25562 after 18 hrs; type: functional; procedure, shortened: as §2
Bifidobacterium bifidum [29] = test: Antimicrobial activity against 90 mins oxgall-stressed Bifidobacterium bifidum R0071 after 18 hrs; type: functional; procedure, shortened: as §2
Bifidobacterium longum [30] = test: Antimicrobial activity against 90 mins hydrogen peroxide-stressed Bifidobacterium longum R0175 after 18 hrs; type: functional; procedure, shortened: as §3
Bifidobacterium longum [31] = test: Antimicrobial activity against 60 min 1 M HCl-stressed Bifidobacterium longum ATCC 15707 after 18 hrs; type: functional; procedure, shortened: as §4
Bifidobacterium longum [32] = test: Antimicrobial activity against 90 mins hydrogen peroxide-stressed Bifidobacterium longum ATCC 15707 after 18 hrs; type: functional; procedure, shortened: as §3
Bifidobacterium bifidum [33] = test: Antimicrobial activity against Bifidobacterium bifidum BB12; type: functional; procedure, shortened: as §1
Bifidobacterium breve [34] = test: Antimicrobial activity against 90 mins hydrogen peroxide-stressed Bifidobacterium breve R0070 after 18 hrs; type: functional; procedure, shortened: as §3
Bifidobacterium bifidum [35] = test: Antimicrobial activity against 90 mins hydrogen peroxide-stressed Bifidobacterium bifidum BB12 after 18 hrs; type: functional; procedure, shortened: as §3
[36] = tested on: Bifidobacterium pseudolongum; test: Antimicrobial activity against Bifidobacterium pseudolongum ATCC 25562; type: functional; procedure, shortened: as §1
Bifidobacterium breve [37] = test: Antimicrobial activity against 60 min 1 M HCl-stressed Bifidobacterium breve R0070 after 18 hrs; type: functional; procedure, shortened: as §4
[38] = tested on: Bifidobacterium thermophilum; test: Antimicrobial activity against 60 min 1 M HCl-stressed Bifidobacterium thermophilum ATCC 25866 after 18 hrs; type: functional; procedure, shortened: as §4
Bifidobacterium bifidum [39] = test: Antimicrobial activity against 60 min 1 M HCl-stressed Bifidobacterium bifidum R0071 after 18 hrs; type: functional; procedure, shortened: as §4
Bifidobacterium breve [40] = test: Antimicrobial activity against Bifidobacterium breve ATCC 15700; type: functional; procedure, shortened: as §1
[41] = Antimicrobial activity against 90 mins oxgall-stressed Bifidobacterium infantis ATCC 15697 after 18 hrs; type: functional, Bifidobacterium longum subsp. infantis; conditions: Bifidobacterium longum; procedure, shortened: as §2
[42] = Antimicrobial activity against Bifidobacterium infantis ATCC 15697; type: functional, Bifidobacterium longum subsp. infantis; conditions: Bifidobacterium longum; procedure, shortened: as §1
Bifidobacterium bifidum [43] = test: Antimicrobial activity against 90 mins oxgall-stressed Bifidobacterium bifidum BB12 after 18 hrs; type: functional; procedure, shortened: as §2
[44] = tested on: Bifidobacterium thermophilum; test: Antimicrobial activity against Bifidobacterium thermophilum ATCC 25866; type: functional; procedure, shortened: as §1
Bifidobacterium breve [45] = test: Antimicrobial activity against 90 mins hydrogen peroxide-stressed Bifidobacterium breve ATCC 15700 after 18 hrs; type: functional; procedure, shortened: as §3
Bifidobacterium longum [46] = test: Antimicrobial activity against 60 min 1 M HCl-stressed Bifidobacterium longum R0175 after 18 hrs; type: functional; procedure, shortened: as §4
Bifidobacterium breve [47] = test: Antimicrobial activity against Bifidobacterium breve R0070; type: functional; procedure, shortened: as §1

- MIC (Bifidobacterium longum [1]): 31.2 µg/mL (≈ 71.6 µM)
- MIC (Bifidobacterium animalis [2]): 3.9 µg/mL (≈ 8.95 µM)
- MIC (Bifidobacterium longum [3]): 125 µg/mL (≈ 287 µM)
- MIC (Bifidobacterium longum [4]): 31.2 µg/mL (≈ 71.6 µM)
- MIC (Bifidobacterium animalis [5]): 125 µg/mL (≈ 287 µM)
- MIC [6]: 7.8 µg/mL (≈ 17.9 µM)
- MIC [7]: 125 µg/mL (≈ 287 µM)
- MIC (Bifidobacterium bifidum [8]): 31.2 µg/mL (≈ 71.6 µM)
- MIC [9]: 0.98 µg/mL (≈ 2.25 µM)
- MIC (Bifidobacterium longum [10]): 125 µg/mL (≈ 287 µM)
- MIC (Bifidobacterium animalis [11]): 3.9 µg/mL (≈ 8.95 µM)
- MIC (Bifidobacterium longum [12]): 62.5 µg/mL (≈ 143 µM)
- MIC (Bifidobacterium longum [13]): 62.5 µg/mL (≈ 143 µM)
- MIC (Bifidobacterium bifidum [14]): 62.5 µg/mL (≈ 143 µM)
- MIC [15]: 62.5 µg/mL (≈ 143 µM)
- MIC (Bifidobacterium breve [16]): 125 µg/mL (≈ 287 µM)
- MIC (Bifidobacterium longum [17]): 7.8 µg/mL (≈ 17.9 µM)
- MIC (Bifidobacterium longum [18]): 0.98 µg/mL (≈ 2.25 µM)
- MIC (Bifidobacterium longum [19]): 15.6 µg/mL (≈ 35.8 µM)
- MIC (Bifidobacterium bifidum [20]): 7.8 µg/mL (≈ 17.9 µM)
- MIC (Bifidobacterium longum [21]): 125 µg/mL (≈ 287 µM)
- MIC (Bifidobacterium bifidum [22]): 0.98 µg/mL (≈ 2.25 µM)
- MIC (Bifidobacterium animalis [23]): 3.9 µg/mL (≈ 8.95 µM)
- MIC (Bifidobacterium bifidum [24]): 15.6 µg/mL (≈ 35.8 µM)
- MIC (Bifidobacterium longum [25]): 7.8 µg/mL (≈ 17.9 µM)
- MIC (Bifidobacterium breve [26]): 31.2 µg/mL (≈ 71.6 µM)
- MIC (Bifidobacterium breve [27]): 3.9 µg/mL (≈ 8.95 µM)
- MIC [28]: 62.5 µg/mL (≈ 143 µM)
- MIC (Bifidobacterium bifidum [29]): 62.5 µg/mL (≈ 143 µM)
- MIC (Bifidobacterium longum [30]): 31.2 µg/mL (≈ 71.6 µM)
- MIC (Bifidobacterium longum [31]): 15.6 µg/mL (≈ 35.8 µM)
- MIC (Bifidobacterium longum [32]): 0.98 µg/mL (≈ 2.25 µM)
- MIC (Bifidobacterium bifidum [33]): 0.98 µg/mL (≈ 2.25 µM)
- MIC (Bifidobacterium breve [34]): 15.6 µg/mL (≈ 35.8 µM)
- MIC (Bifidobacterium bifidum [35]): 1.9 µg/mL (≈ 4.36 µM)
- MIC [36]: 3.9 µg/mL (≈ 8.95 µM)
- MIC (Bifidobacterium breve [37]): 15.6 µg/mL (≈ 35.8 µM)
- MIC [38]: 31.2 µg/mL (≈ 71.6 µM)
- MIC (Bifidobacterium bifidum [39]): 15.6 µg/mL (≈ 35.8 µM)
- MIC (Bifidobacterium breve [40]): 15.6 µg/mL (≈ 35.8 µM)
- MIC [41]: 125 µg/mL (≈ 287 µM)
- MIC [42]: 15.6 µg/mL (≈ 35.8 µM)
- MIC (Bifidobacterium bifidum [43]): 1.9 µg/mL (≈ 4.36 µM)
- MIC [44]: 15.6 µg/mL (≈ 35.8 µM)
- MIC (Bifidobacterium breve [45]): 3.9 µg/mL (≈ 8.95 µM)
- MIC (Bifidobacterium longum [46]): 0.98 µg/mL (≈ 2.25 µM)
- MIC (Bifidobacterium breve [47]): 31.2 µg/mL (≈ 71.6 µM)
Structure (SMILES): Cc1onc(-c2ccccc2Cl)c1C(=O)N[C@@H]1C(=O)N2[C@@H]1SC(C)(C)[C@@H]2C(=O)O [CLOXACILLIN]
